# Laboratory results as given in ChEMBL document CHEMBL5724801, “EUbOPEN Chemogenomics Library - Multiplex” (2024).
# Several values for one entry are separate records, joined by “and”; a condition that tells them apart may be missing. Equal values may be shown once.
# Tested on: HEK-293T
# Assay: Multiplex assay against HEK293T
# Format: toxicity, cell-based
# Conditions: human
# How it was run: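 Live cells carried four stains from seeding: Hoechst33342, BioTracker Green Microtubule Cytoskeleton Dye, MitoTracker Red and Annexin V Alexa Fluor 680. They were imaged on a CQ1 microscope at 37°C and 5% CO2 after compound addition. Using CellPathfinder machine-learning gating, cells were split into Hoechst high-intensity objects or normal cells, normal cells into healthy, pyknosed or fragmented nuclei, and pyknosed cells into mitotic or apoptotic; tubulin, mitochondrial-mass and membrane-permeability phenotypes are per cents of healthy-nucleus cells.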
# [1] = 12 h, 1 µM, compound concentration 1 uM
# [2] = 12 h, 10 µM, compound concentration 10 uM
# [3] = 24 h, 1 µM, compound concentration 1 uM
# [4] = 24 h, 10 µM, compound concentration 10 uM
# [5] = 48 h, 1 µM, compound concentration 1 uM
# [6] = 48 h, 10 µM, compound concentration 10 uM
structure (smiles),measurement,setting,value
Nc1nc(-c2ccco2)c2cnn(Cc3ccccc3F)c2n1,Population Apoptotic (%),[1],37% and 36%
same,Population Fragmented Nuclei (%),[1],6% and 5%
same,Population Healthy Nuclei (%),[1],76% and 81%
same,Population Hoechst High Intensity Objects (%),[1],9% and 11%
same,Population Membrane Permeable-Phenotype (%),[1],0%
same,Population Mitochondria Different-Phenotype (%),[1],58% and 64%
same,Population Mitotic Cells (%),[1],62% and 63%
same,Population Normal (%),[1],90% and 88%
same,Population Pyknosed Nuclei (%),[1],16% and 13%
same,Population Tubulin-Different-Phenotype (%),[1],41% and 23%
same,Total Cell Count,[1],300 and 404
same,Population Apoptotic (%),[2],33% and 40%
same,Population Fragmented Nuclei (%),[2],7% and 6%
same,Population Healthy Nuclei (%),[2],73% and 76%
same,Population Hoechst High Intensity Objects (%),[2],8% and 12%
same,Population Membrane Permeable-Phenotype (%),[2],0%
same,Population Mitochondria Different-Phenotype (%),[2],61% and 68%
same,Population Mitotic Cells (%),[2],66% and 60%
same,Population Normal (%),[2],91% and 87%
same,Population Pyknosed Nuclei (%),[2],19% and 17%
same,Population Tubulin-Different-Phenotype (%),[2],43% and 26%
same,Total Cell Count,[2],306 and 265
same,Population Apoptotic (%),[3],30% and 28%
same,Population Fragmented Nuclei (%),[3],7% and 9%
same,Population Healthy Nuclei (%),[3],77% and 81%
same,Population Hoechst High Intensity Objects (%),[3],7% and 5%
same,Population Membrane Permeable-Phenotype (%),[3],0%
same,Population Mitochondria Different-Phenotype (%),[3],36% and 46%
same,Population Mitotic Cells (%),[3],69% and 71%
same,Population Normal (%),[3],92% and 94%
same,Population Pyknosed Nuclei (%),[3],15% and 9%
same,Population Tubulin-Different-Phenotype (%),[3],26% and 17%
same,Total Cell Count,[3],396 and 514
same,Population Apoptotic (%),[4],38% and 35%
same,Population Fragmented Nuclei (%),[4],11%
same,Population Healthy Nuclei (%),[4],67%
same,Population Hoechst High Intensity Objects (%),[4],6% and 10%
same,Population Membrane Permeable-Phenotype (%),[4],2% and 0%
same,Population Mitochondria Different-Phenotype (%),[4],52% and 59%
same,Population Mitotic Cells (%),[4],61% and 64%
same,Population Normal (%),[4],93% and 89%
same,Population Pyknosed Nuclei (%),[4],21%
same,Population Tubulin-Different-Phenotype (%),[4],31% and 23%
same,Total Cell Count,[4],334 and 328
same,Population Apoptotic (%),[5],32% and 28%
same,Population Fragmented Nuclei (%),[5],12% and 14%
same,Population Healthy Nuclei (%),[5],75% and 78%
same,Population Hoechst High Intensity Objects (%),[5],3% and 4%
same,Population Membrane Permeable-Phenotype (%),[5],1%
same,Population Mitochondria Different-Phenotype (%),[5],31% and 21%
same,Population Mitotic Cells (%),[5],67% and 71%
same,Population Normal (%),[5],96% and 95%
same,Population Pyknosed Nuclei (%),[5],12% and 7%
same,Population Tubulin-Different-Phenotype (%),[5],18% and 14%
same,Total Cell Count,[5],641 and 769
same,Population Apoptotic (%),[6],36% and 28%
same,Population Fragmented Nuclei (%),[6],16% and 13%
same,Population Healthy Nuclei (%),[6],73% and 74%
same,Population Hoechst High Intensity Objects (%),[6],7%
same,Population Membrane Permeable-Phenotype (%),[6],0%
same,Population Mitochondria Different-Phenotype (%),[6],42% and 43%
same,Population Mitotic Cells (%),[6],63% and 71%
same,Population Normal (%),[6],92%
same,Population Pyknosed Nuclei (%),[6],9% and 12%
same,Population Tubulin-Different-Phenotype (%),[6],19% and 15%
same,Total Cell Count,[6],412 and 398
